Test results published in ChEMBL document CHEMBL1125281, “Identification and synthesis of a receptor binding site of human anaphylatoxin C5a” (J Med Chem, 1991).
Where a SMILES comes first, the peptide text is derived from it.

Experiments:
[1] = biological target: T1, C5a anaphylatoxin chemotactic receptor 1 (Homo sapiens, UniProt P21730); experiment: Inhibition of [125I]C5a binding to C5a anaphylatoxin chemotactic receptor in PMNL intact cells; inactive; assay type: cell-based
T1 sequence (P21730 whole entry): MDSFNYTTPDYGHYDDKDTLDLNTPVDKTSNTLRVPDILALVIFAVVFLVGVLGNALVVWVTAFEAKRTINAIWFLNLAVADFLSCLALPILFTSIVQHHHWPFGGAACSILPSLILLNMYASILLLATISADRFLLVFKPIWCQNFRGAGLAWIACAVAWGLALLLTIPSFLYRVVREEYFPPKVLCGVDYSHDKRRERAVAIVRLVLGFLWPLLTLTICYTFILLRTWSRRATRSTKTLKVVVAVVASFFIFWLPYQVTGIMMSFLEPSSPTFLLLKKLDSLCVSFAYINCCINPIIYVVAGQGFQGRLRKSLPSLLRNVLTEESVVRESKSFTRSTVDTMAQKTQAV
Summary of the method: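 Intact human PMNL isolated from peripheral blood by one-step density centrifugation. Cells incubated 20 min at 23 °C with [125I]C5a (1 × 10⁻⁹ M), test peptide and protease inhibitors. Cells separated from free ligand by centrifugation through silicone oil at 10000g; pellet γ counts read.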

[2] = biological target: T1, C5a anaphylatoxin chemotactic receptor 1; experiment: Compound was tested for the inhibition of [125I]C5a binding to C5a anaphylatoxin chemotactic receptor in PMNL membranes; inactive; assay type: cell membranes
[3] = biological target: T1, C5a anaphylatoxin chemotactic receptor 1; experiment: Compound was tested for the inhibition of [125I]C5a binding to C5a anaphylatoxin chemotactic receptor binding to PMNL membranes.
[4] = biological target: T2, C5a anaphylatoxin chemotactic receptor 1 (Homo sapiens) (UniProt P21730); experiment: Compound was tested for the inhibition of [125I]C5a binding to C5a anaphylatoxin chemotactic receptor in PMNL membranes.; assay type: cell membranes; conditions: concentration not given here
T2 sequence (whole entry): T1 sequence (P21730 whole entry)

[5] = biological target: T1, C5a anaphylatoxin chemotactic receptor 1; experiment: Inhibition of [125I]-C5a anaphylatoxin chemotactic receptor binding to PMNL membranes.
[6] = biological target: T2, C5a anaphylatoxin chemotactic receptor 1 (Homo sapiens); experiment: Compound was tested for the inhibition of [125I]C5a anaphylatoxin chemotactic receptor binding to PMNL intact cells at a concentration of 0.1-1 mM.; assay type: cell-based
[7] = biological target: T1, C5a anaphylatoxin chemotactic receptor 1; experiment: Compound was tested for the inhibition of [125I]C5a anaphylatoxin chemotactic receptor binding to PMNL membranes at a concentration of 0.1-1 mM

SMILES | Ki [1] | inhibition [6] [%] | also measured
CSCC[C@H](NC(=O)[C@H](CC(=O)O)NC(C)=O)C(=O)N[C@@H](CCC(N)=O)C(=O)N[C@@H](CC(C)C)C(=O)NCC(=O)N[C@@H](CCCN=C(N)N)C(=O)O (Ac-DMQLGR-OH) | Not Active | – | Ki [2]: Not Active
CC[C@H](C)[C@H](NC(C)=O)C(=O)N[C@@H](CO)C(=O)N[C@@H](Cc1c[nH]cn1)C(=O)N[C@@H](CCCCN)C(=O)N[C@@H](CC(=O)O)C(=O)N[C@@H](CCSC)C(=O)N[C@@H](CCC(N)=O)C(=O)N[C@@H](CC(C)C)C(=O)N[C@@H](CCCN=C(N)N)C(=O)NCC(=O)N[C@@H](CCCN=C(N)N)C(=O)O (Ac-ISHKDMQLRGR-OH) | Not Active | – | Ki [3]: 100 µM
CSCC[C@H](NC(=O)[C@H](CC(=O)O)NC(=O)[C@H](CCCCN)NC(C)=O)C(=O)N[C@@H](CCC(N)=O)C(=O)N[C@@H](CC(C)C)C(=O)NCC(=O)N[C@@H](CCCN=C(N)N)C(=O)O (Ac-KDMQLGR-OH) | Not Active | – | inhibition [4]: 30%
CC[C@H](C)[C@H](NC(=O)[C@H](CCSC)NC(C)=O)C(=O)N[C@@H](CCCCN)C(=O)N[C@@H](C)C(=O)N[C@@H](Cc1ccccc1)C(=O)N[C@H](C(=O)N[C@@H](CCC(=O)O)C(=O)N[C@@H](CCSC)C(=O)N[C@@H](CCSC)C(=O)N[C@H](C(=O)N[C@H](C(=O)N[C@@H](C)C(=O)N[C@@H](CO)C(=O)N[C@@H](CCC(N)=O)C(=O)N[C@@H](CC(C)C)C(=O)N[C@@H](CCCN=C(N)N)C(=O)N[C@@H](C)C(=O)N[C@@H](CC(N)=O)C(=O)N[C@H](C(=O)N[C@@H](CO)C(=O)N[C@@H](Cc1c[nH]cn1)C(=O)N[C@@H](CCCCN)C(=O)N[C@@H](CC(=O)O)C(=O)N[C@@H](CCSC)C(=O)N[C@@H](CCC(N)=O)C(=O)N[C@@H](CC(C)C)C(=O)NCC(=O)N[C@@H](CCCN=C(N)N)C(=O)O)[C@@H](C)CC)C(C)C)C(C)C)[C@@H](C)O (Ac-MIKAFTEMMVVASQLRANISHKDMQLGR-OH) | – | > 20 | Ki [5]: 100 µM
CC[C@H](C)[C@H](NC(=O)[C@H](CC(N)=O)NC(=O)[C@H](C)NC(=O)[C@H](CCCN=C(N)N)NC(=O)[C@H](CC(C)C)NC(=O)[C@H](CCC(N)=O)NC(=O)[C@H](CO)NC(=O)[C@H](C)NC(=O)[C@@H](NC(=O)[C@@H](NC(=O)[C@H](CCSC)NC(=O)[C@H](CCSC)NC(=O)[C@H](CCC(=O)O)NC(=O)[C@@H](NC(=O)[C@@H](N)Cc1ccccc1)[C@@H](C)O)C(C)C)C(C)C)C(=O)N[C@@H](CO)C(=O)N[C@@H](Cc1c[nH]cn1)C(=O)N[C@@H](CCCCN)C(=O)N[C@@H](CC(=O)O)C(=O)N[C@@H](CCSC)C(=O)N[C@@H](CCC(N)=O)C(=O)N[C@@H](CC(C)C)C(=O)NCC(=O)N[C@@H](CCCN=C(N)N)C(=O)O (H-FTEMMVVASQLRANISHKDMQLGR-OH) | – | > 20 | –
CC[C@H](C)[C@H](NC(=O)[C@H](CC(N)=O)NC(=O)[C@H](C)NC(=O)[C@H](CCCNC(=N)N)NC(=O)[C@H](CC(C)C)NC(=O)[C@H](CCC(N)=O)NC(=O)[C@@H](N)CO)C(=O)N[C@@H](CO)C(=O)N[C@@H](Cc1cnc[nH]1)C(=O)N[C@@H](CCCCN)C(=O)N[C@@H](CC(=O)O)C(=O)N[C@@H](CCSC)C(=O)N[C@@H](CCC(N)=O)C(=O)N[C@@H](CC(C)C)C(=O)NCC(=O)N[C@@H](CCCNC(=N)N)C(=O)O (H-SQLRANISHKDMQLGR-OH) | – | – | Ki [7]: 300 µM
